Experimental data reported in ChEMBL document CHEMBL4004809, “Dibenzofurans and Pseudodepsidones from the Lichen Stereocaulon paschale Collected in Northern Quebec” (2017).
≈ marks a conversion by molar mass, not a printed value. Calls of active or inactive are those of the source. The calls are words filed in the database; no cut-off is given here.

Tests used:
Assay type in all cases: functional
[1] = system: Porphyromonas gingivalis; assay: Antibacterial activity against Porphyromonas gingivalis ATCC 33277 after 24 hrs; conditions: ATCC 33277, 24 h
Outline: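 P. gingivalis grown anaerobically (N2-H2-CO2 80:10:10) at 37 °C in Todd-Hewitt broth with 0.001% hemin and 0.0001% vitamin K. Overnight culture diluted to OD660 0.2 and added 1:1 to serial dilutions of compound (80 to 5 μM). Vehicle-only and penicillin G controls. After 24 h, MIC taken as lowest concentration giving complete growth inhibition. Triplicate.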

[2] = system: Streptococcus mutans; assay: Antibacterial activity against Streptococcus mutans ATCC 25175 after 24 hrs; conditions: ATCC 25175, 24 h
Outline: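 S. mutans grown aerobically at 37 °C in Todd-Hewitt broth with 0.001% hemin and 0.0001% vitamin K. Overnight culture diluted to OD660 0.2 and mixed 1:1 with serial compound dilutions (80 to 5 μM). Vehicle-only and penicillin G controls included. MIC = lowest concentration with complete growth inhibition after 24 h. Triplicate.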

[3] = system: Porphyromonas gingivalis; assay: Bactericidal activity against Porphyromonas gingivalis ATCC 33277 after 24 hrs; conditions: ATCC 33277, 24 h
Outline: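 For MBC, P. gingivalis was run as in the anaerobic broth MIC set-up (THBHK, 37 °C, 24 h, 80 to 5 μM). 10 μL from wells without visible growth was spread on solid medium. MBC was read from these subcultures. Penicillin G served as reference. Triplicate.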

[4] = system: Streptococcus mutans; assay: Bactericidal activity against Streptococcus mutans ATCC 25175 after 24 hrs; conditions: ATCC 25175, 24 h
Outline: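 MBC for S. mutans was run after the aerobic 37 °C THBHK microdilution (80 to 5 μM, 24 h). 10 μL aliquots from wells lacking visible growth were plated on solid medium to find the minimal bactericidal concentration. Penicillin G served as reference. Triplicate.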

[5] = system: Candida albicans; assay: Antifungal activity against Candida albicans ATCC 28366 assessed as growth inhibition at 80 uM after 24 hrs
Outline: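 C. albicans cultured aerobically at 37 °C in yeast nitrogen base with 0.5% glucose. Overnight culture diluted to OD660 0.2 and added 1:1 to compound dilutions, top level 80 μM. Vehicle-only and nystatin controls included. Growth inhibition scored after 24 h. Triplicate.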

SMILES | MIC [1] [µM] | MIC [2] [µM] | MBC [3] [µM] | MBC [4] [µM] | growth inhibition (GI) [5]
CCCCCc1c(Oc2cc(OC)cc(C(=O)CCCC)c2C(=O)OC)c(O)cc(O)c1C(=O)O | 40 (≈ 19.5 µg/mL) | 80 (≈ 39.1 µg/mL) | 40 (≈ 19.5 µg/mL) | > 80 | inactive
CCC/C=C1\OC(=O)c2c(Oc3c(O)cc(O)cc3CCCCC)cc(OC)cc21 | 20 (≈ 8.25 µg/mL) | 10 (≈ 4.12 µg/mL) | 20 (≈ 8.25 µg/mL) | 20 (≈ 8.25 µg/mL) | inactive
CCCCCc1cc(O)cc(O)c1Oc1cc(OC)cc2c1C(=O)OC2(CCCC)OC (centres undefined) | 80 (≈ 35.6 µg/mL) | 80 (≈ 35.6 µg/mL) | 80 (≈ 35.6 µg/mL) | 80 (≈ 35.6 µg/mL) | inactive
COC(=O)c1c(C)cc(O)c(C)c1O [ATRARIC ACID] | > 80 | > 80 | > 80 | > 80 | inactive
Cc1cc(O)cc2oc3cc(O)cc(CO)c3c12 | > 80 | > 80 | > 80 | > 80 | inactive
Cc1c(C(=O)O)c(O)cc2oc3cc(O)cc(C(=O)O)c3c12 | > 80 | > 80 | > 80 | > 80 | inactive
CCCCCc1cc(O)cc(O)c1Oc1cc(OC)cc(C(=O)CCCC)c1C(=O)OC | 80 (≈ 35.6 µg/mL) | 80 (≈ 35.6 µg/mL) | 80 (≈ 35.6 µg/mL) | > 80 | inactive
CCCCCc1cc(O)cc(O)c1Oc1cc(OC)cc2c1C(=O)OC2(O)CCCC (centres undefined) [SAKISACAULON A] | > 80 | 80 (≈ 34.4 µg/mL) | > 80 | 80 (≈ 34.4 µg/mL) | inactive
Cc1c(C(=O)O)c(O)cc2oc3cc(O)cc(CO)c3c12 | > 80 | > 80 | > 80 | > 80 | inactive
CCCCCc1c(Oc2cc(OC)cc3c2C(=O)OC3(CCCC)OC)c(O)cc(O)c1C(=O)O (centres undefined) | 80 (≈ 39.1 µg/mL) | 80 (≈ 39.1 µg/mL) | 80 (≈ 39.1 µg/mL) | 80 (≈ 39.1 µg/mL) | inactive
CCCCCc1c2c(cc(O)c1C(=O)O)OC(=O)c1c(cc(OC)cc1C(=O)CCCC)O2 [LOBARIC ACID] | 80 (≈ 36.5 µg/mL) | 20 (≈ 9.13 µg/mL) | 80 (≈ 36.5 µg/mL) | 80 (≈ 36.5 µg/mL) | inactive
COC(=O)c1c(C)cc(O)c(C=O)c1O [METHYL HAEMATOMMATE] | > 80 | > 80 | > 80 | > 80 | inactive
CC1(C)S[C@@H]2[C@H](NC(=O)Cc3ccccc3)C(=O)N2[C@H]1C(=O)O [PENICILLIN G] | 0.29 (≈ 0.097 µg/mL) | 0.15 (≈ 0.0502 µg/mL) | 2.3 (≈ 0.769 µg/mL) | 4.7 (≈ 1.57 µg/mL) | 
